Compound activity: PubChem, Johns Hopkins Ion Channel Center
In the library only some 3.7% were active in any assay of this set; here they are far more common.
KCNK3 inh – human KCNK3 channel inhibition, primary screen. CHO-KCNK3 thallium flux, FluxOR fluorescence; hits give low values. B-score at 10 µM. 0.84% of 340,000 active;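 active = B-score under library mean minus 4 SD, starting fluorescence ratio at most library mean plus 5 SD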;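 also: more negative B-score means stronger inhibition of thallium flux through KCNK3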
KCNQ1 act – potentiates or activates the human KCNQ1 potassium channel; CHO-K1 KCNQ1, thallium flux FluxOR fluorescence; hits give high values; B-score at 10 µM; P51787; 0.35% of 310,000 active;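 active = fluorescence ratio B-score, a plate-corrected score, at least three library SD, with initial intensity B-score within 5 SD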
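assay system = CHO-K1 cells stably expressing KCNQ1 | medium = assay buffer, equal DMSO in all wells | timing = 37 °C overnight plating, 90-min dark dye load, 20-min compound pretreatment | measured by = kinetic FluxOR thallium fluorescence, 10-s 1-Hz baseline, 110-s post-stimulus read | measure = fluorescence change relative to baseline, converted to B score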
KCNQ1 block – human KCNQ1 channel inhibition; 1.3% of 310,000 active; B-score at 10 µM; P51787; CHO-K1 KCNQ1, FluxOR thallium flux fluorescence; hits give high values;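 active = compounds whose thallium flux B-score, printed positive for inhibition, exceeds three library SD while starting fluorescence stays within three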;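 also: channel opened by potassium depolarization with thallium stimulus after 20 min compound exposure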
Kir21 inh – inhibitors of mouse Kir2.1 inward-rectifier potassium channel; P35561; B-score at 10 µM; 0.85% of 310,000 active; HEK293-Kir2.1, FluxOR thallium flux fluorescence; hits give low values;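 active = fluorescence ratio B-score at or below minus 3 SD of library scores, with starting-brightness B-score within 2 SD, cut at about -4.2 in these data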;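 also: channel flux triggered by added potassium and thallium sulfate stimulus; B-score of peak minus minimum fluorescence over baseline after thallium stimulus; more negative B-score means stronger Kir2.1 block with less thallium influx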
Target sequence (P35561 whole entry, looked up): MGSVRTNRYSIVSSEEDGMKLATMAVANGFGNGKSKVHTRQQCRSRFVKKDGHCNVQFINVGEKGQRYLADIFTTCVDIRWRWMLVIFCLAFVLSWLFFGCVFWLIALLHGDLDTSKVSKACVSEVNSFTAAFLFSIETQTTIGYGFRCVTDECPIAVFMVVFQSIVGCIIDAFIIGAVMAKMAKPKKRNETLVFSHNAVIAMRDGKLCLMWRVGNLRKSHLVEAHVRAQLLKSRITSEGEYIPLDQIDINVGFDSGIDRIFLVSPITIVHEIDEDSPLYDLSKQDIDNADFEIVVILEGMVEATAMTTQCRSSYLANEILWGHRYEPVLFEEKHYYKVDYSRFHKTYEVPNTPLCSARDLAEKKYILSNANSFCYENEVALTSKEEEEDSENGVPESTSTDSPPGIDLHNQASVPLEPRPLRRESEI
KCNK9 inh – inhibitors of human KCNK9 two-pore domain potassium channel. Q9NPC2. HEK293 KCNK9, FluxOR thallium flux fluorescence; hits give low values. B-score at 10 µM. 1.2% of 310,000 active;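 active = ratio B-score over 3 SD below the library mean, with starting fluorescence within 5 SD of its mean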;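 also: negative B-score means less thallium flux so channel inhibition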
hERG protect – hERG (human) protection from proarrhythmic block | CHO-hERG, FluxOR thallium flux, dofetilide IC70 present | activation (rescue from dofetilide block), less the hit threshold, % at 10 µM | 0.51% of 310,000 active | AID 1511;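 active = activation above the mean of controls blocked by dofetilide plus 5 SD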;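 also: thallium influx through hERG after potassium depolarization seen as dye fluorescence rise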
* = called active by the depositor; i = inactive; . = no result shown.

SMILES | KCNK3 inh | KCNQ1 act | KCNQ1 block | Kir21 inh | KCNK9 inh | hERG protect
O=[N+]([O-])c1ccc(NC(=S)N2CCc3ccccc32)cc1 | i | i | 9* | -0.58 | i | -10
CCC(=O)c1cc(Br)ccc1OCC(=O)N1CCN(S(=O)(=O)c2ccccc2)CC1 | i | . | . | . | . | .
CN(c1ccccc1)S(=O)(=O)c1cccc(NC(=O)CSc2nncn2C)c1 | i | i | i | -0.08 | i | -4
O=C(NCCN1CCOCC1)c1cccc(S(=O)(=O)N2CCCCCC2)c1 | i | i | i | -0.46 | i | 7.2*
CC(Oc1ccc(Cl)cc1)C(=O)Nc1sccc1C(N)=O (stereo unspecified) | i | i | i | -1.8 | i | 6.6*
CN(C)CCCN(C(=O)c1ccc(Br)s1)c1nc2cc3c(cc2s1)OCCO3 | i | i | i | -7.8* | i | -19
O=C(COC(=O)c1ccccc1[N+](=O)[O-])NCCCc1ccccc1 | i | i | i | 1.1 | i | -5
CCOc1ccc(OCC)c(NC(=O)C2CCN(S(=O)(=O)c3ccc4c(c3)CC(C)N4C(C)=O)CC2)c1 (stereo unspecified) | i | i | i | 1.1 | i | -6
COc1ccc(NC(=O)c2cccc(NC(=O)c3ccccc3)c2)c(OC)c1 | i | i | i | -0.74 | i | 0
COc1ccc(NC(=O)CSc2nc3ccccc3c(=O)n2CCCC(=O)NCC2CCCO2)c(OC)c1 (stereo unspecified) | i | i | i | 1.7 | i | -9
COc1ccc2cnn(CCOc3cc(C)ccc3C(C)C)c(=O)c2c1OC | i | i | i | -4.8* | i | -16
CC1(C)CC[C@]2(C(=O)O)CC[C@]3(C)C(=CC[C@@H]4[C@@]5(C)CC[C@H](O[C@@H]6O[C@H](C(=O)O)[C@@H](O)[C@H](O[C@@H]7OC[C@H](O)[C@H](O)[C@H]7O)[C@H]6O)C(C)(C)[C@@H]5CC[C@]43C)[C@@H]2C1 | i | . | . | . | . | .
COc1ccc(NC(=O)c2cc3c(=O)n(C)c4ccccc4c3s2)cc1OC | i | i | i | -0.4 | i | -5
Oc1c(Br)cc(Br)cc1C=Nc1ccc2c(c1)OCO2 | i | 14* | i | -0.44 | i | -4
COc1ccccc1C(=O)NCc1n[nH]c(=S)n1Cc1ccccc1 | i | i | i | -0.12 | i | -3
Cc1ccc(OCCCCNC2CCCC(C)C2C)c(C)c1 (stereo unspecified) | i | i | 6* | -7.4* | i | -6
CN(c1ccccc1)S(=O)(=O)c1ccc(Cl)c(C(=O)Nc2nc3ccccc3[nH]2)c1 | i | i | i | -1.2 | -7.1* | -6
CC(=O)c1sc2nc(-c3cccs3)ccc2c1N | i | i | i | -1 | i | -15
C[C@H](CO)N1C[C@H](C)[C@@H](CN(C)S(=O)(=O)c2ccc(F)cc2)Oc2c(NC(=O)CCC(F)(F)F)cccc2C1=O | i | . | . | . | . | .
CCn1nc(NS(=O)(=O)c2ccc([N+](=O)[O-])cc2)c2cc3cccc(C)c3nc21 | i | i | 9* | 2.9 | i | -7
CC(=O)OC1COC(OC(C)=O)CO1 (stereo unspecified) | i | . | . | . | . | .
COc1ccc2oc(C)c(C(=O)c3ccccc3)c2c1 | i | i | i | -3 | i | -6
CC(C)CN(C(=O)COC(=O)c1ccccc1SCC(=O)N1CCCC1)C1CCS(=O)(=O)C1 (stereo unspecified) | i | . | . | . | . | .
Cc1cccc(-n2nc3c(c2NC(=O)c2ccc4c(c2)OCO4)CS(=O)(=O)C3)c1C | i | i | i | 0.2 | i | -7
CCCCOc1ccc(Nc2cc(Cl)ccc2C(=O)O)cn1 | i | i | i | 2.2 | i | -5
SMILES | KCNK3 inh | KCNQ1 act | KCNQ1 block | Kir21 inh | KCNK9 inh | hERG protect
CC1c2cc3c(cc2CCN1C(=O)c1ccc(Br)cc1)OCCCO3 (stereo unspecified) | i | i | i | 2.2 | i | -17
COc1ccccc1NC(=S)NCCc1c[nH]c2ccccc12 | i | i | i | -6.3* | i | -8
O=C(Oc1c(-c2ccccc2)c(=O)n2c3c(cccc13)CC2)c1cccc([N+](=O)[O-])c1 | i | i | 6* | -0.64 | i | -11
COc1ccc(C(C(=O)OCCN(C)C)c2ccccc2)cc1 (stereo unspecified) | i | i | i | -1.3 | -6.8* | -3
COC(=O)c1ccc(C2N=C(c3cccs3)CC(c3ccccc3O)N2)cc1 (stereo unspecified) | i | i | 7* | -0.22 | i | -19
O=C(Nc1cccc(NC(=O)c2ccc(-c3cccc(Br)c3)o2)c1)c1ccco1 | i | i | i | -0.96 | -12* | -27
Cc1ccc(S(=O)(=O)N2CCOCC2)cc1-c1n[nH]c(=S)n1-c1ccccc1 | i | . | . | . | . | .
CCN(CC)CCCNc1nc2cc(OC)c(OC)cc2c2nc(-c3ccccc3)nn12 | i | i | i | -0.85 | i | -7
CCN(CCN(C)C)C(=O)C1CCN(S(=O)(=O)c2c(C)noc2/C=C/c2ccccc2F)CC1 | i | i | i | -5* | i | -9
CN1C(=O)/C(=C\c2ccc(N(C)C)cc2)OC1=S | i | i | 11* | -0.96 | i | -17
COCCn1c(C)cc(C(=O)COC(=O)/C=C/c2ccc(OC)cc2OC)c1C | i | . | . | . | . | .
Cc1ccc(CN2CCN(/N=C/c3cccnc3)CC2)cc1 | i | i | i | -0.3 | i | -7
O=C(Cc1cccs1)Nc1nc(-c2ccc(F)c(F)c2)cs1 | i | i | i | 0.5 | i | -6
Cc1cc(C)n2nc(C(=O)OCC(=O)N3CCC3)nc2n1 | i | i | i | 0.45 | i | 5.3*
Cc1ccc(S(=O)(=O)N2CCOCC2)cc1NC(=O)COC(=O)Cn1c(C)csc1=O | i | i | i | 1.2 | i | -14
N#Cc1c(N)n(CCc2ccc(F)cc2)c2nc3ccccc3nc12 | i | i | i | -0.46 | i | -9
COc1cccc(CNCCc2c[nH]c3ccccc23)c1OCc1ccc(F)cc1 | i | i | i | -12* | i | -16
Cc1ccc(S(=O)(=O)N(CC2CO2)c2cccc([N+](=O)[O-])c2)cc1 (stereo unspecified) | i | i | i | -4.9* | i | -7
COc1cc(/C=N/N=C(N)N)ccc1OCc1ccccc1Cl | i | i | 10* | -16* | i | -30
NNC(=O)c1cc(C23CC4CC(CC(C4)C2)C3)nc2ccccc12 | i | i | 6* | 0.45 | i | -10
Cc1cc(O)c(C(C)C)cc1NC(=O)Nc1ccc([N+](=O)[O-])cc1 | -10* | . | . | . | . | .
O=C(CN(Cc1ccco1)C(=O)c1ccc([N+](=O)[O-])cc1)Nc1ccccc1C(F)(F)F | i | . | . | . | . | .
Cc1ccc(C(=O)OCC(=O)N(C)c2ccccc2)cc1C | i | 11* | i | 0.2 | i | -4
CCOc1nc2ccccc2cc1C=O | i | 11* | i | 0.85 | i | 7.1*
